Assay results from different studies.
Lines come from different studies, so protocols differ.
Target: Tyrosine-protein kinase HCK (HCK, Homo sapiens, UniProt P08631)

| SMILES | observed | action | technique | tested at | measurement | result |
| --- | --- | --- | --- | --- | --- | --- |
| Cc1cnc(NC2CCOCC2)nc1-n1cnc(C(=O)NC(CN)c2cc(F)cc(Cl)c2)c1 (stereo not drawn) | enzyme activity | inhibitor | radiometric | 1 µM | remaining activity | 101% |
| CNC(=O)c1cc(Oc2ccc(NC(=O)Nc3ccc(Cl)c(C(F)(F)F)c3)cc2)ccn1 | cell-free assay |  |  | 0.5 µM | remaining signal | 90.3% |
| CC(=O)N1CCC(c2ccc(C(=O)NC(=N)N)cc2C(F)(F)F)CC1 | cell-free assay |  | competition with immobilised ligand | 1 µM | remaining binding | 100% |
| COc1cc(Cl)c(C(=O)N[C@@H](CN[C@H]2CC[C@@H](N)CC2)Cc2ccc(C#N)cc2)cc1-c1ccc(CN[C@H](C)c2ccc(C)cc2)o1 | enzyme activity | inhibitor |  | 1 µM | remaining activity | 99% |
| CC/C(=N\NC(=O)NCc1cccc(O)c1)c1ccc(O)c(C)c1O | enzyme activity | inhibitor |  | 0.1 µM | inhibition | 6.1% |
| Cc1ccc(NC(=O)c2ccc(C)c(C(F)(F)F)c2)cc1C#Cc1nn(C2CCC(O)CC2)c2ncnc(N)c12 (stereo not drawn) | cell-free assay |  |  | 10 µM | remaining signal | 0% |
| N#CCCc1ccc2c(c1)-c1[nH]c3ccc([N+](=O)[O-])cc3c1CC(=O)N2 | cell-free assay |  |  | 0.5 µM | remaining signal | 63.8% |
| NS(=O)(=O)c1cc(NC(=O)C2(c3ccccc3Cl)CC2)ccc1Oc1cccc(Cl)c1 | cell-free assay |  | competition with immobilised ligand | 1 µM | remaining binding | 89% |
| CCN(CC)CCNC(=O)c1c(C)[nH]c(/C=C2\C(=O)Nc3ccc(F)cc32)c1C | enzyme activity | inhibitor |  | 10 µM | inhibition | 92% |
| CNC(=O)c1ccc(Nc2ncc(C(F)(F)F)c(NCc3nccnc3N(C)S(C)(=O)=O)n2)cc1 | cell-free assay |  | competition with immobilised ligand | 0.1 µM | remaining binding | 100% |
| CNC(=O)c1cc2c(Oc3ccc(NC(=O)C4(C(=O)Nc5ccc(F)cc5)CC4)cc3)ccnc2cc1OC | enzyme activity | inhibitor | radiometric | 1 µM | inhibition | 98% |
| O=S(=O)(NC1CCC(c2cc(F)ccc2F)(S(=O)(=O)c2ccc(Cl)cc2)CC1)C(F)(F)F (stereo not drawn) | cell-free assay |  | competition with immobilised ligand | 1 µM | remaining binding | 85% |
| O=C1NC(=O)c2cc(Nc3ccc(F)cc3)c(Nc3ccc(F)cc3)cc21 | cell-free assay |  |  | 0.5 µM | remaining signal | 88.3% |
| Nc1ncnc2occ(-c3ccc(NC(=O)Nc4cc(C(F)(F)F)ccc4F)cc3)c12 | cell-free assay |  |  | 20 µM | remaining signal | 0.2% |
| CC(=O)c1c(NS(C)(=O)=O)c2cc(-c3ccc(Cl)cc3)c(-c3ccc(Cl)cc3Cl)nc2n(C)c1=O | cell-free assay |  | competition with immobilised ligand | 1 µM | remaining binding | 100% |
| CN(C)C1CCN(CC#Cc2nn(C3CCCC3)c3nc(NCc4ccccc4)ncc23)C1 (stereo not drawn) | enzyme activity | inhibitor | FRET | 1 µM | inhibition | 2% |
| COc1cc(Nc2c(C#N)cnc3cc(OCCCN4CCN(C)CC4)c(OC)cc23)c(Cl)cc1Cl | cell-free assay |  |  | 0.5 µM | remaining signal | 11.9% |
| Cc1cc(NC(=O)c2cccc(S(F)(F)(F)(F)F)c2)cc(-n2ccn3nc(-c4cccnc4)cc23)c1 | cell-free assay |  | competition with immobilised ligand | 1 µM | remaining binding | 98.7% |
| Cc1sc(C(=O)NC2COC2)cc1-n1cc(NC(=O)Nc2c(F)cccc2Cl)cn1 | enzyme activity | inhibitor |  | 10 µM | remaining activity | 95% |
| CC(C)(C)c1nc2c(s1)c1nc(N)ncc1c1ccc(NS(=O)(=O)c3c(F)cccc3F)c(F)c12 | enzyme activity | inhibitor | radiometric | 1 µM | remaining activity | 82% |
| COc1cc2ncnc(Nc3ccc(Oc4ccccc4)c(C)c3C)c2cc1OC | enzyme activity | inhibitor |  | 1 µM | inhibition | 53% |
| CN(C(=O)c1ccccc1)c1cc(N(C)c2ccc3c(c2)CCc2ccc(C(=O)NCCN4CCOCC4)cc2C3=O)ccc1F | cell-free assay |  | competition with immobilised ligand | 1 µM | remaining binding | 100% |
| Cc1ccc(Nc2nccc(N(C)c3ccc4c(C)n(C)nc4c3)n2)cc1S(N)(=O)=O | enzyme activity | inhibitor |  | 0.3 µM | inhibition | 21% |
| CC(C)(O)[C@H]1CC[C@H](Nc2ccc3ncc(-c4cccc(C(F)(F)F)c4)n3n2)CC1 | enzyme activity | inhibitor |  | 1 µM | remaining activity | 40.5% |
